From PubChem
KCNQ1 block – inhibitors of human KCNQ1 potassium channel; P51787; CHO-K1 KCNQ1, FluxOR thallium flux fluorescence; hits give high values; B-score at 10 µM; actives 1.3% (n = 310,000);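 active = compounds whose thallium flux B-score, printed positive for inhibition, exceeds three library SD while starting fluorescence stays within three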;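 note: channel opened by potassium depolarization with thallium stimulus after 20 min compound exposure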
Target sequence (P51787 whole entry, looked up): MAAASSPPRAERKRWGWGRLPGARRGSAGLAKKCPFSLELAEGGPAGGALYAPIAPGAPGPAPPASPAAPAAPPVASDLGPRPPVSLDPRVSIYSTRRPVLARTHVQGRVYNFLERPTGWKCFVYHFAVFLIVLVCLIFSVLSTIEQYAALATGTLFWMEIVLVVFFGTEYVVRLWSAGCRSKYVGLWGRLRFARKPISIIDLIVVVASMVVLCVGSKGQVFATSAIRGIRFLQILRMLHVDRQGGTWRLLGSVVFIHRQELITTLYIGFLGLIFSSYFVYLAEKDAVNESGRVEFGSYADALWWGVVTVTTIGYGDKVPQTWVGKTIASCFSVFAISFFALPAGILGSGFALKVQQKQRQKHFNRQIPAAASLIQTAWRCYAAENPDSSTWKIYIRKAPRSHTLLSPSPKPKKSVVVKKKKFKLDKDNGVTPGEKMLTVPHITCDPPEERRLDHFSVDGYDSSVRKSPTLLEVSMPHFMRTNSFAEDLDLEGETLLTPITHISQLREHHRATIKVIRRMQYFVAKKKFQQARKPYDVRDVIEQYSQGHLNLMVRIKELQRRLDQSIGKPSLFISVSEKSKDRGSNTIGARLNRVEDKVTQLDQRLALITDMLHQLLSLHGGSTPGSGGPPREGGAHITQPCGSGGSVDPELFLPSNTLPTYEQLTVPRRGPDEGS
KCNK3 block – human KCNK3 channel inhibition, primary screen; O14649; CHO-KCNK3 thallium flux, FluxOR fluorescence; hits give low values; B-score at 10 µM; actives 0.84% (n = 340,000); AID 602410;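 active = B-score under library mean minus 4 SD, starting fluorescence ratio at most library mean plus 5 SD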;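 note: more negative B-score means stronger inhibition of thallium flux through KCNK3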
Kir21 inh – blocks the mouse Kir2.1 inward-rectifier potassium channel. P35561. HEK293-Kir2.1, FluxOR thallium flux fluorescence; hits give low values. B-score at 10 µM. actives 0.85% (n = 310,000). AID 1672;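 active = fluorescence ratio B-score at or below minus 3 SD of library scores, with starting-brightness B-score within 2 SD, cut at about -4.2 in these data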;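 note: channel flux triggered by added potassium and thallium sulfate stimulus; B-score of peak minus minimum fluorescence over baseline after thallium stimulus; more negative B-score means stronger Kir2.1 block with less thallium influx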
hERG protect – compounds protecting human hERG from proarrhythmic drug block; CHO-hERG, FluxOR thallium flux, dofetilide IC70 present; activation (rescue from dofetilide block), less the hit threshold, % at 10 µM; actives 0.51% (n = 310,000);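 active = activation above the mean of controls blocked by dofetilide plus 5 SD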;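 note: thallium influx through hERG after potassium depolarization seen as dye fluorescence rise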
KCNQ1 pot – potentiates or activates the human KCNQ1 potassium channel; P51787; actives 0.35% (n = 310,000); AID 2648; B-score at 10 µM; CHO-K1 KCNQ1, thallium flux FluxOR fluorescence; hits give high values;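 active = fluorescence ratio B-score, a plate-corrected score, at least three library SD, with initial intensity B-score within 5 SD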
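Assay system: stable KCNQ1 CHO-K1 line; medium: assay buffer, equal DMSO in all wells; timing: 90 min dye loading and 20 min compound exposure, both at room temperature; technique: kinetic FluxOR thallium fluorescence, 10-s 1-Hz baseline, 110-s post-stimulus read; read-out basis: B score of baseline-normalized fluorescence ratio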
KCNK9 block – human KCNK9 channel inhibition; AID 488922; HEK293 KCNK9, FluxOR thallium flux fluorescence; hits give low values; Q9NPC2; B-score at 10 µM; actives 1.2% (n = 310,000);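 active = ratio B-score over 3 SD below the library mean, with starting fluorescence within 5 SD of its mean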;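 note: negative B-score means less thallium flux so channel inhibition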
KCNK9 block conf – human KCNK9 inhibitor confirmation; shares compounds with KCNK9 block; HEK293 KCNK9 cells, FluxOR thallium flux fluorescence; inhibition, % at 10 µM; actives 43% (n = 4,900); AID 492992;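 active = thallium signal inhibited by more than 5 SD of the compound-free buffer control wells, on both duplicate plates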;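 note: 0% = assay buffer control wells without compound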
Kir2-1 spec – selectivity of KCNK9 modulators against mouse Kir2.1. shares compounds with KCNK9 block. Kir2.1 cells, FluxOR thallium flux fluorescence. inhibition, % at 10 µM. actives 4% (n = 4,900);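 active = thallium signal drop more than 5 SD beyond the mean of the no-compound control wells, seen in both duplicate plates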;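 note: signal is fluorescence rise after thallium addition divided by baseline fluorescence; plate controls were assay buffer only for no effect and full block by chlorpromazine control for full effect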
KCNK9 uninduced – non-induced cell nonspecific activity of KCNK9 modulators. non-induced KCNK9-HEK293, FluxOR thallium flux. shares compounds with KCNK9 block. inhibition, % at 10 µM. actives 40% (n = 4,900);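 active = thallium signal drop beyond 5 SD of the untreated control mean, on both duplicate plates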;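 note: plate controls were buffer only IC0 wells for no effect and SID17386958 at its maximal inhibitory level for full effect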
KCNK3 confirm – confirmation of human KCNK3 two-pore domain potassium channel inhibitors; shares compounds with KCNK3 block; CHO-KCNK3 thallium flux, FluxOR fluorescence; 0% buffer, 100% carvedilol maximal block; ratio percent of control, % at 10 µM; actives 99% (n = 2,400); AID 651638;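 active = ratio percent of control, averaged over triplicates, above buffer control mean plus 5 SD, cut at about 64% in these data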;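 note: ratio is the fluorescence rise from min to max over baseline after thallium stimulus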
KCNK3 noninduced – counter-screen for KCNK3 inhibitors: effect in non-induced cells; shares compounds with KCNK3 block; non-induced KCNK3 parental cells, FluxOR thallium flux; hits give low values; thallium flux ratio (lower = more inhibition) at 10 µM; actives 40% (n = 2,400);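 active = thallium flux ratio, averaged over three wells, more than 5 SD below the buffer control mean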;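 note: host cells are CHO cells without KCNK3 induction; ratio is peak minus trough fluorescence over baseline then normalized to buffer controls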
Starred values were filed as active, the others as inactive; i = inactive; x = no result given. This is a sample that favours compounds with a hit; in the whole collection about 3.7% have one here.

SMILES	KCNQ1 block	KCNK3 block	Kir21 inh	hERG protect	KCNQ1 pot	KCNK9 block	KCNK9 block conf	Kir2-1 spec	KCNK9 uninduced	KCNK3 confirm	KCNK3 noninduced
COc1ccc(Cc2nc3ccc(C(=O)NCCc4ccccn4)cc3o2)cc1OC	i	i	-0.13	-12	i	i	x	x	x	x	x
CCCCCCCCCCCCN1[C@@H](CC(=O)O)c2cc(F)ccc2S1(=O)=O	i	i	-0.17	-4	i	i	i	i	i	x	x
COc1c(Cl)cc(Cl)cc1C(=O)n1nc(C)cc1C	i	i	-2.1	-5	i	i	i	i	i	x	x
OC(COc1ccc(Cl)cc1)CN1CCN(c2cccc(Cl)c2)CC1 (stereo not given)	i	i	-0.39	-20	i	i	i	i	i	x	x
CCN(CC)S(=O)(=O)c1ccc(O)c(C(=O)OCC(=O)Nc2cc(C)c(C)cc2[N+](=O)[O-])c1	i	i	-0.59	-10	i	-11*	32%*	i	26%*	x	x
CCOC(=O)c1cc(-c2ccc(Cl)cc2)nc2c1c(C)nn2CCC#N	i	-9.3*	-1.1	-3	i	-13*	52%*	i	32%*	125*	0.13*
CN(C(=O)CSc1nnc(-c2ccccc2F)n1N)C1CCCCC1	x	i	x	x	x	x	x	x	x	x	x
OC(CNCCc1ccc(Cl)cc1)COc1ccc2ccccc2c1 (stereo not given)	x	i	x	x	x	x	x	x	x	x	x
CCOC(=O)c1ccc(NC(=O)COc2ccccc2CNCCc2ccccc2)cc1	11*	-12*	-3.7	-25	i	-8.1*	30%*	i	i	104*	i
CC(C)(C)c1cc(NC(=O)COC(=O)c2nccnc2N)n(-c2ccccc2)n1	i	-9.1*	1.8	-11	i	-8.6*	52%*	i	32%*	94*	i
CN(CC(=O)Nc1cc(Cl)cc(Cl)c1)Cc1cccs1	i	-13*	-2.2	-4	i	-14*	63%*	i	44%*	122*	0.16*
CC(NS(=O)(=O)c1ccc(F)cc1)C(=O)Nc1ccc2c(c1)OCCO2 (stereo not given)	i	i	-0.06	-8	i	i	x	x	x	x	x
CCSc1nc2ccccc2n1CCOc1ccccc1	i	-11*	-1.2	-3	i	-12*	28%*	i	30%*	120*	i
COCCN1CCC(CNCc2c(C(=O)N3CCCCC3)nc3c(C)cccn23)C1 (stereo not given)	i	i	-0.67	-10	i	i	x	x	x	x	x
O=C1CC(N2CCN(S(=O)(=O)c3cccc(C(F)(F)F)c3)CC2)C(=O)N1Cc1ccccc1 (stereo not given)	i	i	-0.1	-4	i	i	i	i	i	x	x
O=C(Nc1ccc(Cl)cn1)c1ccccc1SCc1ccccc1	i	-11*	0.11	-6	i	-15*	78%*	i	47%*	128*	0.15*
Cc1ccc(C(=O)NNCC(=O)Nc2ccc(Cl)cc2F)cc1	x	i	x	x	x	x	x	x	x	x	x
O=C(O)c1ccc(N/N=C/c2ccc(OC(=O)c3cccc(Cl)c3)cc2)cc1	i	i	3.4	-2	i	i	x	x	x	x	x
COc1ccc(NC(=O)c2oc3ccccc3c2NC(=O)c2ccc3c(c2)OCO3)cc1	i	-9*	-0.34	-20	i	-11*	58%*	i	i	88*	i
CCc1ccc(CNC(=O)C2CCC(=O)N(CCc3ccc(Cl)cc3)C2)nc1 (stereo not given)	i	i	-0.82	-9	i	i	x	x	x	x	x
COC(=O)C(C)N(C(=O)c1ccc(C(=O)c2ccccc2)cc1)c1c(C)cccc1C (stereo not given)	i	-11*	-2.8	-4	i	-9*	40%*	i	34%*	92*	i
Cc1ccc(NC(=O)CN2CCCN(S(=O)(=O)c3ccc(Br)s3)CC2)cc1	i	i	0.85	-11	i	i	x	x	x	x	x
COc1cccc(-c2nn(-c3ccccc3)cc2C(=O)Nc2nccs2)c1	6*	-10*	-0.7	-11	i	-15*	35%*	i	i	100*	0.12*
CCCCNC(=O)[C@H]1C[C@H]1[C@@H](O)[C@H](CO)NC(=O)[C@H](Cc1ccccc1)NC(=O)OC(C)(C)C	i	i	-0.15	-4	i	i	i	i	i	x	x
O=C(NCc1ccccc1Cl)c1cc(=O)[nH]c2ccccc12	i	i	-0.03	-10	i	i	x	x	x	x	x
SMILES	KCNQ1 block	KCNK3 block	Kir21 inh	hERG protect	KCNQ1 pot	KCNK9 block	KCNK9 block conf	Kir2-1 spec	KCNK9 uninduced	KCNK3 confirm	KCNK3 noninduced
O=C(c1cc(-c2ccccc2)nc2ccccc12)N1CCOCC1	i	i	-1.2	-1	i	i	x	x	x	x	x
COc1cccc(CNCC(O)(c2ccc(Cl)cc2)c2ccc(Cl)cc2)c1	7*	i	-0.38	-29	i	-13*	i	i	38%*	139*	0.15*
CCN(C(=O)C1CCCN(c2ncnc3c2nc2n3CCCCC2)C1)c1cccc(Cl)c1 (stereo not given)	i	-12*	-0.89	-17	i	i	x	x	x	89*	i
O=C(Nc1c(Cl)ccc2nsnc12)c1ccc([N+](=O)[O-])o1	i	i	-0.12	-10	i	i	x	x	x	x	x
CCN(C(=O)CSc1nc2ccccc2c(=O)n1-c1cccc(C)c1)C1CCS(=O)(=O)C1 (stereo not given)	i	-11*	1.2	-15	i	i	x	x	x	100*	i
Cc1ccc(Sc2c(C#N)c(-c3ccccc3)nn2C)cc1	6*	i	0.07	-15	i	-9.8*	56%*	i	40%*	x	x
COc1cc(/C=N/NC(=O)c2ccc(Cn3cc([N+](=O)[O-])cn3)o2)cc(Br)c1O	i	-11*	0.5	-22	i	-16*	57%*	i	35%*	99*	i
Cc1ccccc1C(=O)N1CCN(C(c2ccccc2)c2ccccc2)CC1	i	i	0	-9	i	i	x	x	x	x	x
